This is a sample that favours compounds with a hit; in the whole collection about 2.4% have one here.
T cruzi repl: T. cruzi replication inhibition. 300,000 compounds, 1.4% hits. inhibition, % (concentration not given with the values). AID 1885. T. cruzi beta-gal in NIH3T3, luminescence, 90 h;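 active = mean inhibition across valid replicates above about 55%, limit read from the data; inconclusive = mean below that limit but half or more replicates reach it; inactive = mean below it, under half of replicates reach it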;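 also: signal also drops with host cell toxicity which is not excluded here; 0% = plate median of DMSO wells and 100% = zero luminescence signal; higher percent means less beta-gal luminescence so fewer parasites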
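Assay system: NIH/3T3 fibroblasts plus reporter T. cruzi. Amount: NIH/3T3 cells, 5,000 per well. Buffer or medium: DMEM, 2% fetal bovine serum. Doses: compound pinned at 50 nL/well, DMSO. Schedule: ≥90 h infection period, 3 h prior cell attachment. Signal: luminescent β-galactosidase signal after 60 min lysis. Read-out: parasite load inhibition, %.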
H9c2 protect: myocardial damage modulation in H9c2 cells; H9c2 cardiomyocytes, H2O2 injury protection, ATPLite, 2 h; protection from H2O2 cell death, % at 20 µM; 360,000 compounds, 0.63% hits;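 active = compounds giving at least 50% protection of heart cells from peroxide-induced death in the single-dose screen, raw or plate-pattern-corrected value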;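 also: 0% = DMSO wells with peroxide and 100% = DMSO wells without peroxide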
GASC-1 inh: human JMJD2C demethylase inhibition; Q9H3R0; GST-JMJD2C(1-420) H3K9me3 demethylation, DELFIA europium; inhibition, % at 2.35 µM; 330,000 compounds, 0.069% hits; AID 2099;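 active = more than half of a compound's replicate wells show inhibition beyond 50%, single wells judged on their own value; inconclusive = some, but no more than half, of replicates pass 50% inhibition; inactive = no replicate passes 50% inhibition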;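 also: signal counts dimethyl H3K9 product captured on neutravidin plate; 0% = median of DMSO wells and 100% = 0.3 times that DMSO median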
pCIP destab: p/CIP protein destabilization; Q05BA5; F442A p/CIP-EGFP cells, EGFP fluorescence, 16 h; decrease of EGFP signal, % at 10 µM; 290,000 compounds, 0.01% hits;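 active = EGFP signal decrease of at least 30% at 10 µM or well 3 SD below plate mean, unless failing retest; inactive = the rest, including hits failing retest or dose response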
Fh CTSL1 inh: blocks F. hepatica cathepsin L1 in PFM18AAP counter-screen. 300,000 compounds, 0.49% hits. inhibition, % at 5.96 µM. recombinant F. hepatica cathepsin L1, Z-Leu-Arg-MCA fluorescence;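 active = inhibition above the mean of all tested compounds plus 3 SD, set per screening campaign, cut at about 17% in these data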;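 also: 0% = plate median of test compound wells and 100% = 1 µM Z-Phe-Ala-diazomethylketone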
PP5 primary: blocks human protein phosphatase 5 activity; purified PP5c, OMFP substrate fluorescence; inhibition, % at 6.7 µM; 320,000 compounds, 0.18% hits; AID 1987;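 active = inhibition above the campaign's mean inhibition across all tested compounds plus 3 SD, cut at about 9.5% in these data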;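 also: 0% = DMSO only and 100% = 100 µM cantharidin control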
Target sequence (P53041 whole entry, looked up): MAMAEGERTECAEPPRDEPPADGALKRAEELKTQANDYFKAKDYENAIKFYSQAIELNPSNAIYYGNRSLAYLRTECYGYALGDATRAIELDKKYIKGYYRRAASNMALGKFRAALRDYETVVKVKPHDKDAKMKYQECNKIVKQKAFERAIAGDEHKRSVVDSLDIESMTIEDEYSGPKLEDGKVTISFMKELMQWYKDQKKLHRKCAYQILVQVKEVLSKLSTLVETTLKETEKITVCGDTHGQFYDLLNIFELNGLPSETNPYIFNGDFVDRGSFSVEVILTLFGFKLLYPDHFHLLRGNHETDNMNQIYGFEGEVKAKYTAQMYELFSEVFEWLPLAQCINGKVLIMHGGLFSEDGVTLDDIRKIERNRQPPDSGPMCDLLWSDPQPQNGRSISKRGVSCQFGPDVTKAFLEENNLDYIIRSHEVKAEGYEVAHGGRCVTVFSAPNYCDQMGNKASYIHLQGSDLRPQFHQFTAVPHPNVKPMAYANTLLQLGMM
The depositor's hits bear a star; ? = inconclusive; nt = no result given.

SMILES | T cruzi repl | H9c2 protect | GASC-1 inh | pCIP destab | Fh CTSL1 inh | PP5 primary
O=C(Cc1ccc(S(=O)(=O)N2CCOCC2)s1)Nc1cc(Cl)ccc1Cl | nt | 8 | -8 | nt | nt | 4
C/C(=N\NC(=O)c1cc(C2CC2)nc2ccccc12)c1ccc(O)cc1O | 9 | 51* | -2 | -8 | 3 | 2
Cc1c(N=Cc2cc(Br)cc(Br)c2O)cccc1C(=O)O | -5 | 62* | -3 | -16 | 1 | -1
CCCOc1ccc(N2C(=O)CC(SC(=NC)Nc3ccc(F)cc3)C2=O)cc1 (configuration not stated) | 21 | -8 | 18 | -14 | 3 | 1
c1ccc(-c2cc(-c3nc4ccccc4[nH]3)c3ccccc3n2)cc1 | 55* | -12 | -1 | -18 | 2 | 6
O=C(Nc1cc(C(F)(F)F)ccc1-n1cncn1)c1ccc(Cl)cc1 | 21 | -2 | 11 | 4 | 1 | 4
CC(=O)c1cc(C#N)c(SCCC(C)C)nc1C | 31 | 0 | -104 | -11 | 4 | 1
CCN(CC)CCN(C(=O)CCS(=O)(=O)c1ccccc1)c1nc2cc3c(cc2s1)OCO3 | 60* | -1 | 0 | -8 | 76* | 0
O=C(O)c1nn(CC(=O)N2CCN(c3ccccc3)CC2)c(=O)c2ccccc12 | -10 | 66* | 3 | -16 | 0 | 3
NC(=O)C1CCN(C2=C(Cl)C(=O)c3ccccc3C2=O)CC1 | 59* | -13 | 8 | -6 | 24* | 7
COc1cc(-c2cc(NC=O)c3ncc(-c4ccc(C(C)=O)cc4)n3c2)cc(OC)c1OC | nt | 81* | nt | nt | nt | nt
N=C(N)SCc1cn(-c2ccccc2)nc1-c1ccc(Br)cc1 | 55* | -23 | -40 | -7 | nt | nt
Cc1cc2c(n1-c1ccc(Br)cc1)CC(C)(C)CC2=O | 58* | 5 | 1 | -16 | 3 | 3
COc1ccc(Cn2c(-c3ccco3)nc3c(c(=O)c4ccccc4n3C)c2=O)cc1 | 12 | 34 | 3 | -12 | 2 | 3
CN(CCOc1ccc(Cl)cc1)C(=O)c1cc(-c2ccco2)nc2ccccc12 | 13 | 6 | 5 | nt | 2 | 3
COC(=O)c1c(NC(=O)c2ccc([N+](=O)[O-])o2)sc2c1CCN(C(C)C)C2 | 7 | -1 | -3 | -10 | 26* | 3
COc1ccc(-c2cc3nc(C)c(CCC(=O)NCc4ccc(F)cc4)c(C)n3n2)c(OC)c1 | 60* | 10 | -2 | -2 | 2 | 3
O=C(NCc1ccccc1)C1CCC(=O)N(CCCN2CCCC2=O)C1 (configuration not stated) | 1 | 7 | 4 | 2 | 1 | 0
CCn1nc(C)c(CNC(=O)c2cc(COc3ccc(C)nc3)on2)c1C | -4 | -10 | -7 | -1 | -2 | -3
Cn1c(CNC(=O)CNC(=O)c2ccc(C(C)(C)C)cc2)cc(=O)n(C)c1=O | -17 | 5 | ? | 1 | 4 | -2
COc1ccc(CCn2c(=N)c(C(=O)NCC3CCCO3)cc3c(=O)n4cccc(C)c4nc32)cc1 (configuration not stated) | 58* | 23 | -5 | -6 | 0 | 3
c1ccn2c(SCc3cn4ccsc4n3)nnc2c1 | 8 | -8 | 51* | -6 | -6 | -2
CCCN1C(=O)/C(=C/c2nc3ccccc3c(=O)[nH]2)c2ccccc21 | 6 | 6 | 4 | 3 | 5 | 1
COc1cccc(-c2cc(C(F)(F)F)n3ncc(C(=O)N4CCc5ccccc5C4)c3n2)c1 | 14 | 30 | -7 | -9 | 5 | 0
NS(=O)(=O)c1cccc(Nc2nc3ccccc3nc2NS(=O)(=O)c2ccc(Cl)cc2)c1 | nt | -5 | 5 | nt | nt | nt
SMILES | T cruzi repl | H9c2 protect | GASC-1 inh | pCIP destab | Fh CTSL1 inh | PP5 primary
Cc1nn(Cc2ccc(Cl)cc2)c(C)c1NC(=O)CSc1nc2c(c(C(F)(F)F)n1)CCc1ccccc1-2 | 60* | -5 | 1 | -9 | -3 | 1
N#CC(CCc1ccccc1[N+](=O)[O-])(CCc1ccccc1[N+](=O)[O-])C(N)=O | nt | -1 | nt | nt | nt | nt
Cn1c(CNC(=O)CNC(=O)c2ccccc2)cc(=O)n(C)c1=O | -11 | -2 | ? | -11 | -2 | -2
O=C(NC(Nc1cc(C(F)(F)F)ccc1Cl)C(=O)c1ccccc1)c1ccccc1 (configuration not stated) | 58* | -3 | 2 | 0 | -3 | 4
O=C(Cc1ccccc1)NC(NC(=S)Nc1cc(Cl)ccc1Cl)C(Cl)(Cl)Cl (configuration not stated) | -7 | 1 | 51 | -11 | -1 | 0
CCOC(=O)C1(CCOc2ccccc2)CCN(Cc2cc(OC)c3c(c2)OCO3)CC1 | 60* | -24 | -31 | 13 | 1 | 0
CCOc1cc(CNCCSc2nnnn2C)cc(Br)c1OCc1ccccc1F | 68* | -20 | -21 | 1 | -2 | 4
Cc1ccc(NC(=O)c2ccco2)nc1 | nt | -4 | nt | nt | nt | nt
Cc1ccc(C)c(S(=O)(=O)N2CCCC2CNC(=O)C(=O)NCCc2ccccc2)c1 (configuration not stated) | 10 | 32 | -3 | nt | -3 | 0
O=C(Nc1nc2c(F)cc(F)cc2s1)C1CC1 | 58* | -15 | -19 | -4 | -2 | 0
C/C(=N\NC(=O)c1nnn(-c2nonc2N)c1CSc1ccc(Cl)cc1)c1cccnc1 | 4 | 25 | 1 | 8 | -1 | 1
COc1cc(/C=N/N=C(N)N)ccc1OCc1ccc(Cl)cc1 | 87* | -23 | -27 | -6 | 8 | 2
CCc1ccc2oc(=O)cc(CN3CCN(Cc4ccccc4)CC3)c2c1 | 61* | 4 | -11 | -4 | 5 | -6
Cc1cc(OCC(=O)OCC(=O)NC2CCS(=O)(=O)C2)ccc1Cl (configuration not stated) | nt | 0 | nt | nt | nt | nt
COc1ccc(-c2cc3ccccc3oc2=O)cc1NC(=O)c1ccc(Br)o1 | 8 | -4 | 5 | -3 | 3 | 3
CC(=O)Nc1cc([N+](=O)[O-])ccc1N1CCOCC1 | 0 | 0 | 5 | -23 | 1 | 2
CCOC(=O)c1c(NC(=O)CSc2nnc(-c3ccncc3)n2Cc2ccco2)sc(C)c1C | 70* | 9 | 6 | -15 | 2 | 1
C/C(=N\OCC(=O)N/N=C/c1ccc(C)cc1O)c1cccs1 | 7 | 64* | 9 | 4 | 1 | -2
Cc1cccc(CN2CCN(Cc3cccc4nonc34)CC2CCO)n1 (configuration not stated) | 4 | 6 | 5 | -22 | -1 | 1

High-throughput results from PubChem BioAssay.
